Active and inactive are the calls of the source.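 The calls were made as follows, unless noted: active = viability at or below 10% of carrier control in both of two separate runs; inconclusive = viability at or below 10% in only one of the two runs; inactive = the rest.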
Experiments:
[1] = reducers of endogenous Her2 protein level, primary screen, SKBR3 breast tumor cells, AlphaScreen, ATP viability (AID 461;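 active = Her2 level under about 52% in both replicate screens, with viability over 70% of control, limit read from the data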;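 as to Her2 level: lower value means less Her2 protein in the cells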;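 as to viability: percent of carrier control wells set as 100% viability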); details: 18-24 h, measured here: SKBR3 viability, ATP luminescence, at 10 µM
[2] = target: Receptor tyrosine-protein kinase erbB-2 (Homo sapiens) (UniProt P04626); assay: as above; details: 18-24 h, at 10 µM, stronger effect = lower value
[3] = SK-BR-3 cell growth inhibitors, pilot screen, 24 h, human (AID 572); details: SK-BR-3 viability, CellTiter-Glo luminescence, at 10 µM, stronger effect = lower value;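 also: compound exposure lasted between 18 and 24 h rather than exactly 24 h; 100% = carrier-treated control wells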
[4] = HUVEC growth inhibition – cell-based, human, primary screen (AID 575;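 active = viability at or below 30% in both replicate assays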;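 also: 100% = median of untreated cell wells with 0.1% DMSO on each plate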); details: HUVEC proliferation, CellTiter-Glo luminescence, 72 h; at 10 µM; stronger effect = lower value
Procedure, shortened: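 System – primary HUVEC, no more than 12 passages · Medium – Low-serum (2% FBS) EBM, supplemented · Times – 72 h exposure, 37 °C, 5% CO2, 30 min RT equilibration · Measured by – luminescent ATP assay · Read-out – % viability relative to median vehicle-well signal on each plate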

[5] = growth inhibitors of H69AR lung tumor, primary screen, human, duplicate replicates (AID 580;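 active = viability at or under a set limit in both replicates, limit being median viability minus 3 SD, cut at about 48% in these data, passing the limit was not always enough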;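 also: 100% = mean luminescence of untreated wells and 0% = no signal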); details: H69AR lung tumor cells viability, ATP luminescence, 72 h; at 10 µM; stronger effect = lower value
[6] = reversal of MRP1-mediated doxorubicin resistance, pilot screen, H69AR cells, doxorubicin co-treatment (AID 601;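 active = viability loss from added drug above about 55%, and viability with drug at most 40%, in both replicates, limit read from the data, passing the limit was not always enough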); details: CellTiter-Glo, 72 h, at 10 µM; for differential viability (reversal): stronger effect = higher value
[7] = 384-well plate pilot, post-Golgi transport modulator project, inhibition of yeast transport mutant growth (AID 636; in the data active = inhibition above about 31%); details: absorbance 615 nm, about 18 h, stronger effect = higher value
[8] = growth suppression of yeast trafficking mutant, preliminary HTS, modulators of trafficking downstream of Golgi apparatus project, 1536-format plate, OD 615 nm (AID 637; in the data active = inhibition above about 30%); details: yeast transport mutant growth, absorbance 615 nm, 18 h; stronger effect = higher value
[9] = H69AR cells + 2 uM doxorubicin, measured here: viability with 2 uM doxorubicin, stronger effect = lower value
[10] = H69AR cells, compound alone cytotoxicity

Sequence of Receptor tyrosine-protein kinase erbB-2 (Homo sapiens) (P04626 whole entry, looked up): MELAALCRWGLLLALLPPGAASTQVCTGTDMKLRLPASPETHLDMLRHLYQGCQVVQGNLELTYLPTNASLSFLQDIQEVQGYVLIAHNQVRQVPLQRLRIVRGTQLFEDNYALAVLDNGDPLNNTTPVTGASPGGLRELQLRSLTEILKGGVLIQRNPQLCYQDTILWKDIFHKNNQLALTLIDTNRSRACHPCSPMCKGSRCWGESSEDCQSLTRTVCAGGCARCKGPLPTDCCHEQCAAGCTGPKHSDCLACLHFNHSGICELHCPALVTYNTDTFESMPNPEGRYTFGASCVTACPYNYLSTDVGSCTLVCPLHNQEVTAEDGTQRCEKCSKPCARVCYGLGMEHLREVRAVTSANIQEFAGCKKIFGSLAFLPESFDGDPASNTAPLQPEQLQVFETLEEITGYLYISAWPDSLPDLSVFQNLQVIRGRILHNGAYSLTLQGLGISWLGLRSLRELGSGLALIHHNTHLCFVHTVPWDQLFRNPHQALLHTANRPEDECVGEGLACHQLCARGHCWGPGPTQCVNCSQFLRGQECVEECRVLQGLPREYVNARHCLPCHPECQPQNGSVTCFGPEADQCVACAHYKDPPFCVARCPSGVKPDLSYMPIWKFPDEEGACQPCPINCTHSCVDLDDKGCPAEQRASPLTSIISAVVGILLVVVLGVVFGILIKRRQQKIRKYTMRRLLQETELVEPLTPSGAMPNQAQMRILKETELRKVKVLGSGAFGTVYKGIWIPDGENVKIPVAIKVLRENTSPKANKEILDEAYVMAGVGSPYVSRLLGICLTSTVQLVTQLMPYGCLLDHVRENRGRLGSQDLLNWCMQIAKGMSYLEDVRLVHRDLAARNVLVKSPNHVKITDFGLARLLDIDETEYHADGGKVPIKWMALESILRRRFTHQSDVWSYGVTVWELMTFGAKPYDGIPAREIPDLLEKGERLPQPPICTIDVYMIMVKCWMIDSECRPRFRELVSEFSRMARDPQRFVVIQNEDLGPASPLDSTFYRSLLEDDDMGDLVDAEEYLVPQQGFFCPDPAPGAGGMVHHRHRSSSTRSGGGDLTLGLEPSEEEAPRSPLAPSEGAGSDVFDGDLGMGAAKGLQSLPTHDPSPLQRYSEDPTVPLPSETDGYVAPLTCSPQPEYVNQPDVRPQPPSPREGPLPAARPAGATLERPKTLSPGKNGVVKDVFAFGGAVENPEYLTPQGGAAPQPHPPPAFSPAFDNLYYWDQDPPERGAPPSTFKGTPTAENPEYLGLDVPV

SMILES | viability [1] [%] | Her2 level [2] | viability [3] | viability [4] | viability [5] | differential viability (reversal) ([6]; H69AR cells + 2 uM doxorubicin) | viability [6, 9] [%] | viability [6, 10] [%] | inhibition [7] | inhibition [8]
O=C(CN1CCOCC1)N1CCN(C(=O)CN2CCOCC2)CC1 | 102 | 99.5% (inactive) | 102% (inactive) | 93.7% (inactive) | 104% (inactive) | 15.6% (inactive) | 88.9 | 104 | -3.73% (inactive) | 1.97% (inactive)
N#CCc1c(C#N)c(N)nc(N2CCN(S(=O)(=O)c3ccccc3)CC2)c1C#N | 74 | 75.5% (inactive) | 74% (inactive) | 59% (inactive) | 77.6% (inactive) | -13.6% (inactive) | 91.2 | 77.6 | -4.46% (inactive) | 0.16% (inactive)
CCCN1C(=O)SC(CC(=O)Nc2ccc(Br)cc2)C1=O (stereo not given) | 105 | 112% (inactive) | 105% (inactive) | 77.7% (inactive) | 95.8% (inactive) | 4.58% (inactive) | 91.2 | 95.8 | -2.24% (inactive) | -8.41% (inactive)
Cc1cc(-c2ccc(F)cc2)nc2cc(C(N)=O)nn12 | 94.5 | 104% (inactive) | 94.5% (inactive) | 84.6% (inactive) | 87.6% (inactive) | -1.99% (inactive) | 89.6 | 87.6 | -2.47% (inactive) | 17.3% (inactive)
O=C(c1cnsn1)N1CCN(c2ccccn2)CC1 | 122 | 75% (inactive) | 122% (inactive) | 100% (inactive) | 102% (inactive) | 10.7% (inactive) | 91.7 | 102 | -0.66% (inactive) | -5.87% (inactive)
CCOC(=O)c1ccccc1NC(=O)N1CCn2c(C)ccc2C1CC (stereo not given) | 107 | 88% (inactive) | 107% (inactive) | 103% (inactive) | 84.8% (inactive) | 1.62% (inactive) | 83.2 | 84.8 | -4.46% (inactive) | -4.92% (inactive)
CCc1c(C(=O)N2CCOCC2)csc1C | 120 | 154% (inactive) | 120% (inactive) | 101% (inactive) | 106% (inactive) | 20.8% (inactive) | 84.9 | 106 | -3.95% (inactive) | -8.33% (inactive)
COc1ccc(C2CC(c3ccccc3)Nc3nc(NC(=O)c4cccs4)nn32)cc1 (stereo not given) | 81.5 | 94.5% (inactive) | 81.5% (inactive) | 83.3% (inactive) | 88.3% (inactive) | 4.87% (inactive) | 83.4 | 88.3 | -1.69% (inactive) | -5.08% (inactive)
COc1ccc(C(=O)NCCSc2ccccn2)cc1 | 97 | 108% (inactive) | 97% (inactive) | 102% (inactive) | 96% (inactive) | 17.4% (inactive) | 78.6 | 96 | -7.07% (inactive) | 0.32% (inactive)
O=c1[nH]c(SCc2ccccc2Cl)nc2c1CCCC2 | 100 | 75.5% (inactive) | 100% (inactive) | 65.4% (inactive) | 89.5% (inactive) | -3.21% (inactive) | 92.7 | 89.5 | -5.13% (inactive) | 0.17% (inactive)
Cc1c(C(=O)NCCC2=CCCCC2)oc2ccc(S(=O)(=O)N3CCC4(CC3)OCCO4)cc12 | 94.5 | 104% (inactive) | 94.5% (inactive) | 49.1% (inactive) | 48.1% (active) | -4.29% (inactive) | 52.4 | 48.1 | -10.8% (inactive) | -11.5% (inactive)
COc1ccccc1NC(=O)c1ccc(COc2ccccc2OC)o1 | 95.5 | 97% (inactive) | 95.5% (inactive) | 87.6% (inactive) | 97.2% (inactive) | 5.99% (inactive) | 91.3 | 97.2 | -6.27% (inactive) | 0% (inactive)
O=S(=O)(NCC1CCCO1)c1cc(Cl)ccc1Br (stereo not given) | 87.5 | 121% (inactive) | 87.5% (inactive) | 109% (inactive) | 96.5% (inactive) | 2.42% (inactive) | 94.1 | 96.5 | 3.25% (inactive) | 4% (inactive)
COc1cc(C(=O)Nc2cccc(-c3nc4cc(C)ccc4o3)c2)cc(OC)c1OC | 95 | 80% (inactive) | 95% (inactive) | 66.8% (inactive) | 55.7% (inactive) | 4.43% (inactive) | 51.3 | 55.7 | -5% (inactive) | 4.76% (inactive)
N#CC1=C(N)N(c2ccccc2)C2=C(C(=O)CCC2)C1c1cccs1 (stereo not given) | 96.5 | 97.5% (inactive) | 96.5% (inactive) | 80.8% (inactive) | 70.3% (inactive) | 46.8% (inactive) | 23.5 | 70.3 | -5.95% (inactive) | 0.83% (inactive)
O=C(Nc1ccc2c(c1)OCO2)c1cc2ncc(Br)cn2n1 | 101 | 104% (inactive) | 101% (inactive) | 84.8% (inactive) | 86.8% (inactive) | -17.3% (inactive) | 104 | 86.8 | -4.67% (inactive) | -0.16% (inactive)
Cc1ccc(NC(=O)CSc2nnc(CSc3nc(C)cc(C)n3)n2Cc2ccco2)c(C)c1 | 88 | 96% (inactive) | 88% (inactive) | 96.9% (inactive) | 80.8% (inactive) | 16.1% (inactive) | 64.7 | 80.8 | 0.8% (inactive) | -6.72% (inactive)
c1ccc(-n2cnc3cc(NCc4ccccn4)ccc32)cc1 | 109 | 90.5% (inactive) | 109% (inactive) | 102% (inactive) | 86.4% (inactive) | 2.47% (inactive) | 84 | 86.4 | -5.27% (inactive) | 2.7% (inactive)
Cc1ccc(S(=O)(=O)C2(C(=O)Nc3nccs3)CC2)cc1 | 95 | 95% (inactive) | 95% (inactive) | 93.7% (inactive) | 101% (inactive) | 5.59% (inactive) | 95 | 101 | -2.44% (inactive) | -2.33% (inactive)
Cc1cc(C)nc(NC(=O)c2c(-c3c(Cl)cccc3Cl)noc2C)n1 | 84 | 98.5% (inactive) | 84% (inactive) | 94% (inactive) | 85.1% (inactive) | -5.23% (inactive) | 90.3 | 85.1 | -7.73% (inactive) | -6.03% (inactive)
CC(C)c1ccc(S(=O)(=O)N2CCN(CCC(=O)Nc3ccc(N(C)C)cc3)CC2)cc1 | 100 | 93% (inactive) | 100% (inactive) | 66.8% (inactive) | 60.6% (inactive) | 40.2% (inactive) | 20.4 | 60.6 | -3.29% (inactive) | -4.67% (inactive)
Cc1cccc2cc(COC(=O)C(C)(C)C)c(=O)[nH]c12 | 95.5 | 91.5% (inactive) | 95.5% (inactive) | 108% (inactive) | 97.6% (inactive) | 2.58% (inactive) | 95 | 97.6 | 0.13% (inactive) | 5.17% (inactive)
O=C(c1ccccc1)c1coc2ccc(O)c(CN3CCOCC3)c12 | 78.5 | 75.5% (inactive) | 78.5% (inactive) | 115% (inactive) | 88.5% (inactive) | -9.25% (inactive) | 97.8 | 88.5 | -3.42% (inactive) | 5.9% (inactive)
CC(C)(C)C1=C[C@@H](CO)C[C@@H](CO)C1 | 86 | 87% (inactive) | 86% (inactive) | 94.2% (inactive) | 87.3% (inactive) | -0.585% (inactive) | 87.9 | 87.3 | -4.13% (inactive) | -5.08% (inactive)
CS(=O)(=O)Nc1ccc(C(=O)NCc2ccco2)cc1 | 88.5 | 106% (inactive) | 88.5% (inactive) | 104% (inactive) | 103% (inactive) | 2.3% (inactive) | 101 | 103 | -1.05% (inactive) | -5.16% (inactive)
CC(=O)c1cccc(NC(=O)N2CCCc3ccccc32)c1 | 105 | 104% (inactive) | 105% (inactive) | 95% (inactive) | 93.6% (inactive) | 2.88% (inactive) | 90.7 | 93.6 | -3.73% (inactive) | 3.93% (inactive)
CCOC(=O)c1[nH]cc(-c2ccccc2)c1N1CCOCC1 | 92.5 | 89.5% (inactive) | 92.5% (inactive) | 98% (inactive) | 94.7% (inactive) | 9.26% (inactive) | 85.5 | 94.7 | -2.5% (inactive) | 0.55% (inactive)
Cc1ccc(C(=O)N2CCCC(c3nc4c(nnn4Cc4ccccc4)c(=O)[nH]3)C2)cc1 (stereo not given) | 80.5 | 105% (inactive) | 80.5% (inactive) | 110% (inactive) | 83.4% (inactive) | 24.5% (inactive) | 58.9 | 83.4 | -3.08% (inactive) | 7.33% (inactive)
CCOC(=O)c1cc2sccc2n1Cc1ccccc1 | 100 | 116% (inactive) | 100% (inactive) | 97.9% (inactive) | 96% (inactive) | 15.4% (inactive) | 80.7 | 96 | -2.8% (inactive) | 1.8% (inactive)
